Several values for one entry are separate records, joined by “and”; a condition that tells them apart may be missing. Equal values may be shown once.
System: HEK-293T
Assay: Multiplex assay against HEK293T
Assay type: toxicity, cell-based
Settings: human
Summary of the method: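 Live cells were stained at seeding with Hoechst33342, BioTracker Green Microtubule Cytoskeleton Dye, MitoTracker Red and Annexin V Alexa Fluor 680. Following compound addition, they were imaged on a CQ1 microscope at 37°C and 5% CO2 and gated by CellPathfinder machine learning into Hoechst high-intensity objects or normal cells, with normal cells split into healthy, pyknosed or fragmented nuclei and pyknosed cells into mitotic or apoptotic. Tubulin, mitochondrial-mass and membrane-permeability phenotypes are per cents of healthy-nucleus cells.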

[1] = 12 h, 1 µM, compound concentration 1 uM
[2] = 12 h, 10 µM, compound concentration 10 uM
[3] = 24 h, 1 µM, compound concentration 1 uM
[4] = 24 h, 10 µM, compound concentration 10 uM
[5] = 48 h, 1 µM, compound concentration 1 uM
[6] = 48 h, 10 µM, compound concentration 10 uM

`N#Cc1cc(F)cc(-c2nc(-c3ccc(F)cn3)no2)c1` was tested, and the “Population Apoptotic (%)” value [1] was 38% and 64%, the “Population Fragmented Nuclei (%)” value [1] was 10% and 6% and the “Population Healthy Nuclei (%)” value [1] was 76% and 77%. The “Population Hoechst High Intensity Objects (%)” value [1] was 5% and 8%, the “Population Membrane Permeable-Phenotype (%)” value [1] was 0% and the “Population Mitochondria Different-Phenotype (%)” value [1] was 41% and 55%. For the same compound, the “Population Mitotic Cells (%)” value [1] was 61% and 36%, the “Population Normal (%)” value [1] was 95% and 91% and the “Population Pyknosed Nuclei (%)” value [1] was 12% and 15%. For the same compound, the “Population Tubulin-Different-Phenotype (%)” value [1] was 25% and 22%, the “Total Cell Count” value [1] was 280 and 342 and the “Population Apoptotic (%)” value [2] was 45%. The “Population Fragmented Nuclei (%)” value [2] was 10% and 8%, the “Population Healthy Nuclei (%)” value [2] was 73% and 77% and the “Population Hoechst High Intensity Objects (%)” value [2] was 4% and 10%. For the same compound, the “Population Membrane Permeable-Phenotype (%)” value [2] was 0%, the “Population Mitochondria Different-Phenotype (%)” value [2] was 51% and 61% and the “Population Mitotic Cells (%)” value [2] was 55% and 54%. The “Population Normal (%)” value [2] was 95% and 89%, the “Population Pyknosed Nuclei (%)” value [2] was 16% and 13% and the “Population Tubulin-Different-Phenotype (%)” value [2] was 29% and 22%. For the same compound, the “Total Cell Count” value [2] was 383 and 269, the “Population Apoptotic (%)” value [3] was 43% and 48% and the “Population Fragmented Nuclei (%)” value [3] was 9% and 7%. The “Population Healthy Nuclei (%)” value [3] was 77% and 82%, the “Population Hoechst High Intensity Objects (%)” value [3] was 6% and 7% and the “Population Membrane Permeable-Phenotype (%)” value [3] was 0%. The “Population Mitochondria Different-Phenotype (%)” value [3] was 19% and 36%, the “Population Mitotic Cells (%)” value [3] was 56% and 51% and the “Population Normal (%)” value [3] was 93% and 92%. The “Population Pyknosed Nuclei (%)” value [3] was 12% and 9%, the “Population Tubulin-Different-Phenotype (%)” value [3] was 12% and 15% and the “Total Cell Count” value [3] was 353 and 463. For the same compound, the “Population Apoptotic (%)” value [4] was 41% and 39%, the “Population Fragmented Nuclei (%)” value [4] was 10% and the “Population Healthy Nuclei (%)” value [4] was 74% and 79%. The “Population Hoechst High Intensity Objects (%)” value [4] was 4% and 8%, the “Population Membrane Permeable-Phenotype (%)” value [4] was 0% and the “Population Mitochondria Different-Phenotype (%)” value [4] was 34% and 40%. The “Population Mitotic Cells (%)” value [4] was 58% and 60%, the “Population Normal (%)” value [4] was 95% and 91% and the “Population Pyknosed Nuclei (%)” value [4] was 14% and 9%. For the same compound, the “Population Tubulin-Different-Phenotype (%)” value [4] was 18% and 12%, the “Total Cell Count” value [4] was 479 and 363 and the “Population Apoptotic (%)” value [5] was 35% and 27%. The “Population Fragmented Nuclei (%)” value [5] was 15% and 11%, the “Population Healthy Nuclei (%)” value [5] was 77% and 81% and the “Population Hoechst High Intensity Objects (%)” value [5] was 1% and 0%. The “Population Membrane Permeable-Phenotype (%)” value [5] was 1%, the “Population Mitochondria Different-Phenotype (%)” value [5] was 16% and 18% and the “Population Mitotic Cells (%)” value [5] was 64% and 72%. For the same compound, the “Population Normal (%)” value [5] was 98% and 99%, the “Population Pyknosed Nuclei (%)” value [5] was 6% and the “Population Tubulin-Different-Phenotype (%)” value [5] was 11% and 10%. The “Total Cell Count” value [5] was 585 and 715, the “Population Apoptotic (%)” value [6] was 39% and 48% and the “Population Fragmented Nuclei (%)” value [6] was 16%. The “Population Healthy Nuclei (%)” value [6] was 75% and 77%, the “Population Hoechst High Intensity Objects (%)” value [6] was 1% and 4% and the “Population Membrane Permeable-Phenotype (%)” value [6] was 1%. The “Population Mitochondria Different-Phenotype (%)” value [6] was 18% and 22%, the “Population Mitotic Cells (%)” value [6] was 60% and 51% and the “Population Normal (%)” value [6] was 98% and 95%. For the same compound, the “Population Pyknosed Nuclei (%)” value [6] was 8% and 5%, the “Population Tubulin-Different-Phenotype (%)” value [6] was 9% and 11% and the “Total Cell Count” value [6] was 643 and 501.

`Cc1noc(-c2ccc(-c3ccc(CC(=O)O)cc3)cc2)c1NC(=O)O[C@H](C)c1ccccc1Cl` was tested, and the “Population Apoptotic (%)” value [1] was 29% and 59%, the “Population Fragmented Nuclei (%)” value [1] was 7% and 4% and the “Population Healthy Nuclei (%)” value [1] was 79% and 77%. For the same compound, the “Population Hoechst High Intensity Objects (%)” value [1] was 5% and 11%, the “Population Membrane Permeable-Phenotype (%)” value [1] was 0% and the “Population Mitochondria Different-Phenotype (%)” value [1] was 38% and 69%. For the same compound, the “Population Mitotic Cells (%)” value [1] was 70% and 40%, the “Population Normal (%)” value [1] was 94% and 88% and the “Population Pyknosed Nuclei (%)” value [1] was 13% and 17%. The “Population Tubulin-Different-Phenotype (%)” value [1] was 29% and 28%, the “Total Cell Count” value [1] was 403 and 296 and the “Population Apoptotic (%)” value [2] was 51% and 41%. The “Population Fragmented Nuclei (%)” value [2] was 11% and 8%, the “Population Healthy Nuclei (%)” value [2] was 68% and 72% and the “Population Hoechst High Intensity Objects (%)” value [2] was 7% and 14%. The “Population Membrane Permeable-Phenotype (%)” value [2] was 0%, the “Population Mitochondria Different-Phenotype (%)” value [2] was 72% and 69% and the “Population Mitotic Cells (%)” value [2] was 48% and 58%. The “Population Normal (%)” value [2] was 92% and 85%, the “Population Pyknosed Nuclei (%)” value [2] was 20% and 18% and the “Population Tubulin-Different-Phenotype (%)” value [2] was 65% and 34%. For the same compound, the “Total Cell Count” value [2] was 295 and 341, the “Population Apoptotic (%)” value [3] was 22% and 40% and the “Population Fragmented Nuclei (%)” value [3] was 10% and 9%. For the same compound, the “Population Healthy Nuclei (%)” value [3] was 79% and 80%, the “Population Hoechst High Intensity Objects (%)” value [3] was 5% and 7% and the “Population Membrane Permeable-Phenotype (%)” value [3] was 0%. For the same compound, the “Population Mitochondria Different-Phenotype (%)” value [3] was 23% and 42%, the “Population Mitotic Cells (%)” value [3] was 77% and 60% and the “Population Normal (%)” value [3] was 94% and 92%. For the same compound, the “Population Pyknosed Nuclei (%)” value [3] was 9%, the “Population Tubulin-Different-Phenotype (%)” value [3] was 17% and 20% and the “Total Cell Count” value [3] was 570 and 378. For the same compound, the “Population Apoptotic (%)” value [4] was 39% and 32%, the “Population Fragmented Nuclei (%)” value [4] was 7% and 9% and the “Population Healthy Nuclei (%)” value [4] was 76% and 75%. For the same compound, the “Population Hoechst High Intensity Objects (%)” value [4] was 8% and 16%, the “Population Membrane Permeable-Phenotype (%)” value [4] was 1% and 0% and the “Population Mitochondria Different-Phenotype (%)” value [4] was 58% and 53%. The “Population Mitotic Cells (%)” value [4] was 60% and 68%, the “Population Normal (%)” value [4] was 91% and 83% and the “Population Pyknosed Nuclei (%)” value [4] was 16% and 15%. For the same compound, the “Population Tubulin-Different-Phenotype (%)” value [4] was 47% and 38%, the “Total Cell Count” value [4] was 352 and 390 and the “Population Apoptotic (%)” value [5] was 17% and 35%. The “Population Fragmented Nuclei (%)” value [5] was 11% and 12%, the “Population Healthy Nuclei (%)” value [5] was 82% and 76% and the “Population Hoechst High Intensity Objects (%)” value [5] was 4%. For the same compound, the “Population Membrane Permeable-Phenotype (%)” value [5] was 1% and 0%, the “Population Mitochondria Different-Phenotype (%)” value [5] was 20% and 34% and the “Population Mitotic Cells (%)” value [5] was 82% and 64%. For the same compound, the “Population Normal (%)” value [5] was 95%, the “Population Pyknosed Nuclei (%)” value [5] was 5% and 10% and the “Population Tubulin-Different-Phenotype (%)” value [5] was 14% and 21%. The “Total Cell Count” value [5] was 930 and 494, the “Population Apoptotic (%)” value [6] was 38% and 46% and the “Population Fragmented Nuclei (%)” value [6] was 10% and 13%. For the same compound, the “Population Healthy Nuclei (%)” value [6] was 79% and 74%, the “Population Hoechst High Intensity Objects (%)” value [6] was 6% and 10% and the “Population Membrane Permeable-Phenotype (%)” value [6] was 0% and 1%. The “Population Mitochondria Different-Phenotype (%)” value [6] was 40% and 35%, the “Population Mitotic Cells (%)” value [6] was 61% and 53% and the “Population Normal (%)” value [6] was 93% and 89%. The “Population Pyknosed Nuclei (%)” value [6] was 10% and 11%, the “Population Tubulin-Different-Phenotype (%)” value [6] was 33% and 25% and the “Total Cell Count” value [6] was 445 and 508.

Source: ChEMBL document CHEMBL5724801, “EUbOPEN Chemogenomics Library - Multiplex” (2024)
